Screening data: PubChem BioAssay, Broad Institute
These entries were drawn from the full list.
PGC1a Ac signal: compounds raising PGC1a acetylation signal, primary screen, PGC1a modulator project, cell-based, U2OS, AlphaScreen, signal-increasing mode; overnight; activation, % at 15.6 µM; 0.21% of 350,000 active; AID 651723, 2012;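 active = every replicate reaching activation of at least 50%, whatever the mean replicate activation; inconclusive = replicates that disagree or another doubt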;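 also: hits raise the AlphaScreen acetylation signal above neutral controls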
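System – flag-PGC1a/GCN5 U2OS cells · Quantity – 7000 U2OS cells per well · Signal – AlphaScreen proximity luminescence, anti-acetyl-lysine antibody · Schedule – overnight compound treatment, 37 °C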
Hep G6PC suppr: suppressors of forskolin-stimulated G6PC mRNA, dose response, PGC-1a acetylation activator project, cell-based, hepatocytes, RT-qPCR, cherry-picked samples | shares compounds with PGC1a Ac signal | primary mouse hepatocytes | G6PC suppression (normalized activity, % of positive control; higher = more suppression), % at 26 µM | 240 tested, under 10 active | AID 743463, 2014;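 active = dose curves showing G6PC suppression whose half-maximal dose is at most twice the top valid dose; inconclusive = flat curves with moderate negative activity, or unreliable fits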;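 also: G6PC expression relative to GAPDH housekeeping gene as delta delta Ct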
Hep PCK1 suppr: suppression of PCK1 mRNA in primary hepatocytes, dose response, PGC-1a acetylation activator project, cell-based, primary mouse hepatocytes, RT-qPCR, cherry-pick. shares compounds with PGC1a Ac signal. forskolin-stimulated. PCK1 expression decrease, unspecified at 26 µM. 230 tested, under 10 active. AID 743465, 2014;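 active = compounds lowering PCK1 expression whose fitted half-maximal concentration is at most twice the top tested dose; inconclusive = flat fit with moderate opposite-direction effect, or poor fit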;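 also: higher delta delta Ct means lower PCK1 expression so positive values indicate hits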
Hep PGC-1a down: suppression of PGC-1a mRNA in primary hepatocytes, dose response, PGC-1a acetylation activator project, cell-based, primary mouse hepatocytes, RT-qPCR, cherry-pick; max activity (PGC-1a expression decrease), %; shares compounds with PGC1a Ac signal; 240 tested, under 10 active; PGC-1a mRNA qPCR, forskolin; top dose 26 µM; AID 743467, 2014;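 active = compound lowering PGC-1a expression with fitted half-maximal concentration at most twice its top tested dose; inconclusive = flat curve with moderate opposite-direction effect, or poor fit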
Numbers stand for hits; – = inactive; ? = inconclusive; · = no result shown.

SMILES	PGC1a Ac signal	Hep G6PC suppr	Hep PCK1 suppr	Hep PGC-1a down
O=C(/C=C/c1cccs1)c1ccc(NC(=O)c2cccc(Br)c2)cc1	–	·	·	·
CCn1nnc(NC(=O)c2ccc(C(C)(C)C)cc2)n1	–	·	·	·
O=C(C[C@@H]1C[C@@H]2c3cc(NC(=O)C4CCC4)ccc3O[C@@H]2[C@@H](CO)O1)NCc1ccc(-c2ccccc2)cc1	–	·	·	·
OCC1OC(Oc2c(Br)cc(Br)cc2Br)C(O)C(O)C1O (stereo not drawn)	–	·	·	·
CCCCN(CCCC)S(=O)(=O)c1ccc2oc(C(=O)N3CCOCC3)c(C)c2c1	102	–	–	–
Cc1nc2ccccc2nc(C)c1=NO	–	·	·	·
CCN(CC)C(=O)CSc1nnc(-c2cccnc2)n1Cc1ccccc1	–	·	·	·
O=S(=O)(NC12CC3CC(CC(C3)C1)C2)c1ccc(F)cc1	60	–	–	–
CCc1ccc(C(=O)NNC(=O)Cn2c(=O)cnc3ccccc32)cc1	–	·	·	·
Cc1ccc(S(=O)(=O)N[C@H]2C=C[C@@H](CC(=O)NCCN3CCCCC3)O[C@H]2CO)cc1	–	·	–	–
COC(=O)c1c(C)oc(C)c1S(=O)(=O)Nc1ccccc1	–	·	·	·
O=C(CCCCCCC(=O)Nc1ccccc1)NO	–	·	·	·
COC(=O)CSc1nc(-c2ccccc2)cc(-c2ccco2)c1C#N	67	–	–	–
O=C(OCCCN1CCCCC1)c1ccc(O)cc1	–	·	·	·
CCC(=O)N1C[C@H](C)[C@H](OC)CN(C)C(=O)c2cc(NC(=O)c3cnccn3)ccc2OC[C@@H]1C	–	·	·	·
